These results are taken from ChEMBL document CHEMBL1141340, “Protein phosphatase inhibitors isolated from Spongia irregularis collected in Papua New Guinea” (J Nat Prod, 2007).

Activity calls are given as the source filed them. The rule behind the calls is not given here.

The nature of assay [1]: Inhibition of calcineurin.
Assay [2] in a line: Inhibition of PP1c. Summed up: (§1)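 Enzyme source was purified catalytic subunits of protein phosphatases PP-1 and PP-2A. Results are reported as IC50.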
Assay [3] can be described thus: Inhibition of PP2A. Summed up:
as §1

As for `C[C@@H]1CC[C@@H]2C(=CCCC2(C)C)[C@]1(C)CCC(CCCc1ccoc1)COP(=O)(O)O` (stereo partly specified), the IC50 in assay [1] was 230 µM; in assay [2], 36 µM.
For `CC1=CCCC(C)(C)C1CC/C(C)=C/CCC(CCCc1ccoc1)COS(=O)(=O)O` (stereo unspecified) [HIPPOSULFATE C], the IC50 in assay [3] is 130 µM; in assay [1] it was 66 µM; in assay [2], 71 µM.
As to `CC1=CCCC(C)(C)C1CC/C(C)=C/CCC(CO)CCCc1ccoc1` (stereo unspecified), in assay [1], the result was inactive.
For the compound `CC1=CCCC(C)(C)C1CC/C(C)=C/CCC(CCCc1ccoc1)COP(O)(O)=S` (stereo unspecified), in assay [1], the IC50 turned out to be 70 µM.
The same measure, in the same setting: with `CC(C)CCN1CC=C(CCCC(CC[C@@]2(C)C3=CCCC(C)(C)[C@@H]3CC[C@H]2C)COS(=O)(=O)O)C1=O` (stereo partly specified) [IREGULARASULFATE] the figure was 59 µM.
`C[C@@H]1CC[C@@H]2C(=CCCC2(C)C)[C@]1(C)CCC(CCCc1ccoc1)COS(=O)(=O)O` (stereo partly specified): the 50% inhibitory concentration (IC50) in assay [3] was found to be 140 µM; in assay [1], 69 µM; in assay [2], 64 µM.
